Measurements published in PubChem BioAssay AID1381 (University of Pittsburgh Molecular Library Screening Center, 2008).
Screen size: about 220,000 compounds; about 1,000 (0.45%) were called active.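 The calls were made as follows: active = plate z-score of nuclear minus cytoplasmic receptor signal below a set negative limit, without overly bright fluorescence or cell loss (cut at about -3.5 in these data, passing the limit was not always enough); inactive = the rest, inconclusive results apart.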 This excerpt belongs to a sample that is enriched for actives.

Assay: inhibitors of GR-EGFP nuclear translocation, primary screen, dynein cargo transport inhibitor project, imaging, high-content, 3617.4 mouse cells (AID 1381)
Conditions: stimulated with dexamethasone, 1 µM
In short: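 Buffer or medium: Induction medium lacking tetracycline, stripped serum | Also added: Dexamethasone agonist, 1.0 µM final, for 30 min | Timing: 48 h induction, 1 h compound, 30 min dex at 37 °C | Detection: Formaldehyde fixation, Hoechst nuclear stain, 10x automated fluorescence imaging | Measure: Nuclear versus cytoplasmic GR-EGFP signal, averaged per well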

[1] = measured here: cell count per field, at 20 µM
[2] = measured here: cytoplasmic GR-EGFP intensity, at 20 µM, stronger effect = higher value
[3] = measured here: nuclear GR-EGFP intensity, at 20 µM, stronger effect = lower value
[4] = measured here: cell count per field, at 50 µM
[5] = measured here: cytoplasmic GR-EGFP intensity, at 50 µM, stronger effect = higher value
[6] = measured here: nuclear GR-EGFP intensity, at 50 µM, stronger effect = lower value

Row | Structure (SMILES) | z-score (at 20 µM, stronger effect = lower value) | z-score [1] | z-score [2] | z-score [3] | z-score (at 50 µM, stronger effect = lower value) | z-score [4] | z-score [5] | z-score [6]
1 | Cc1nc(-c2nnc(SCC(=O)Nc3cc(C(F)(F)F)cc(C(F)(F)F)c3)n2C)cs1 | 0.49 (inactive) | -0.365 | -0.261 | 0.826 |  |  |  | 
2 | CC(=O)NC1(c2ccc(F)cc2)CCN(C(=O)c2c(F)cccc2F)CC1 | -0.575 (inactive) | 1.07 | -0.235 | -0.241 |  |  |  | 
3 | CC(=O)Nc1cccc([N+](=O)[O-])c1 | 0.101 (inactive) | 0.386 | -0.384 | 0.092 |  |  |  | 
4 | Nc1ccccc1SC(C[N+](=O)[O-])c1ccccc1 (stereo unspecified) | -4.57 (active) | -0.167 | 2.56 | -1.84 |  |  |  | 
5 | CCOc1ccc(C(C)=O)cc1CSc1nnc(-c2ccncc2)n1CCOC | 0.185 (inactive) | 0.406 | -0.242 | 0.523 |  |  |  | 
6 | O=C(CSc1ccccc1F)NC1CCS(=O)(=O)C1 (stereo unspecified) | -0.432 (inactive) | 0.683 | -0.305 | 0.2 |  |  |  | 
7 | O=C(O)c1ccccc1OCc1ccccc1Cl | 1.56 (inactive) | -0.166 | -0.834 | 1.06 |  |  |  | 
8 | Cc1cccc(-n2cc(CN3CCN(C(=O)c4ncn[nH]4)CC3)c(-c3cccc(F)c3)n2)c1 | 0.856 (inactive) | -0.858 | -0.164 | 0.386 |  |  |  | 
9 | CC(=O)Nc1ccccc1OC(=O)N1CCOCC1 |  |  |  |  | -0.424 (inactive) | 0.445 | -0.192 | -0.0276
10 | CCN(CC)c1ccc2c(Nc3ccccc3)c(C=O)c(=O)oc2c1 | 1.78 (inactive) | -1.59 | 1.04 | 1.54 |  |  |  | 
11 | Cc1cc(SCC(=O)c2ccccc2)nc(SCC(=O)c2ccccc2)n1 | 3.42 (inactive) | -0.936 | -0.199 | -0.0972 |  |  |  | 
12 | C=CS(=O)c1sc(Cl)c(N2CCOCC2)c1[N+](=O)[O-] (stereo unspecified) | -5.81 (active) | -1.51 | 2.63 | -2.55 |  |  |  | 
13 | COc1ccc(-c2noc(-c3cccc(OC)c3OC)n2)cc1OC | 1.03 (inactive) | -0.605 | -0.0658 | 0.927 |  |  |  | 
14 | COc1ccccc1NC(=O)c1ccc(C)s1 |  |  |  |  | 0.335 (inactive) | -0.862 | -0.265 | 0.226
15 | Nc1nnn(CC(=O)N/N=C/c2ccc(O)cc2)n1 | -0.272 (inactive) | 0.973 | -0.243 | 0.283 |  |  |  | 
16 | Cc1ccc2nc(-c3ccncc3)cc(C(=O)Nc3ccc(OC(F)F)cc3)c2c1 | -0.0501 (inactive) | 0.497 | -0.311 | -0.123 |  |  |  | 
17 | CCN(CC)C(=O)CSC1c2ccccc2C(=O)N1c1ccccc1 (stereo unspecified) | 2.73 (inactive) | -1.62 | -0.173 | 0.99 |  |  |  | 
18 | COc1ccc(-c2csc3nc(-c4ccccc4F)oc(=O)c23)cc1OC | -3.75 (active) | -0.574 | 0.603 | -1.45 |  |  |  | 
19 | O=[N+]([O-])c1ccc(NCCCN2CCOCC2)c(Cl)c1 | 0.346 (inactive) | -0.149 | 0.0336 | 0.676 |  |  |  | 
